# An excerpt weighted towards active compounds, which were near 6.1% of everything screened.
# Measles CPE = compounds protecting cells from measles virus cytopathic effect, primary screen, measles RdRp inhibitor project, single point, MLSMR library, absorbance; 140,000 tested, 1.5% active; protection (pct of control), % at 4 µM; Measles virus-infected cells, CPE protection; in the data active means protection mostly above about 24%, no sharp cut-off; inactive means mostly below about 26%
# RAM network inh = inhibitors of the yeast RAM network, primary screen, dse1pr::URA3 reporter, 5-FOA selection. S. cerevisiae dse1pr::URA3 reporter, 5-FOA growth OD615, 2 d; analog-sensitive cbk1-as2 kinase mutant strain. inhibition, % at 50 µM. 190,000 tested, 1.8% active;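 active means inhibition above a set limit, 3 SD over mean compound inhibition, cut at about 8.4% in these data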;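 further: 0% = DMSO-only wells with no growth and 100% = 10 µM 1-NA-PP1 full growth; inhibition rescues growth on 5-FOA so higher OD means more RAM inhibition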
# hDAT+cocaine = changed hDAT dopamine uptake under cocaine IC80, either direction, primary screen, cocaine antagonist project, cell-based, LLC-PK1 hDAT, [14C]-dopamine uptake, MLSMR. B-score at 10 µM. 110,000 tested, 1.3% active. LLC-PK1 hDAT cells, [14C]-dopamine uptake with cocaine IC80; actives deviate in either direction;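 active means Z score or B-score, a plate-position-corrected score, falls beyond the plate's 99.7% confidence bounds, in either direction; inactive means both scores lie inside the 99.7% bounds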;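 further: scored against the spread of the other compound wells on the same plate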
# Target sequence (Q01959 whole entry, looked up): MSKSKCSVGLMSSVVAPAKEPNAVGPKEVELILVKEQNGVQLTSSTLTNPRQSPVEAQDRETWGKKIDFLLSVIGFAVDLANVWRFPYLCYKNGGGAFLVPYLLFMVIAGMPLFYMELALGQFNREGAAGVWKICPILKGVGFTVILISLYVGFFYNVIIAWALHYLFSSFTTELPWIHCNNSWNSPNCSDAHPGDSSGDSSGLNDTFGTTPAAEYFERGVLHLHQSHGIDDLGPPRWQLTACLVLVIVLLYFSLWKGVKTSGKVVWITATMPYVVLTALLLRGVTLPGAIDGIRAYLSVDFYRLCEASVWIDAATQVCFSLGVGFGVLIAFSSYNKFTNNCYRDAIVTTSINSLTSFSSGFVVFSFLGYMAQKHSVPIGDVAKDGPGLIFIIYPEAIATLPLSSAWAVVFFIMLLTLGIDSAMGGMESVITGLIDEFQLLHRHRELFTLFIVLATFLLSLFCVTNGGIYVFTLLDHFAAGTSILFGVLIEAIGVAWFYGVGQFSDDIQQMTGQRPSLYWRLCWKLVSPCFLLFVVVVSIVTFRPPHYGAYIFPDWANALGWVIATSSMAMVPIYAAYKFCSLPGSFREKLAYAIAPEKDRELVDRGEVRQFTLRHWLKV
# Yeast lifespan up = compounds extending yeast replicative lifespan, primary screen, S. cerevisiae, OD615 | S. cerevisiae growth with nicotinamide; deaD strain in restrictive glucose medium | 130,000 tested, 0.68% active | inhibition of the nicotinamide effect, % at 10 µM;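 active means inhibition above a set limit, placed 3 SD over the median of all compounds, cut at about 26% in these data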;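 further: 0% = nicotinamide-treated wells and 100% = cells grown without nicotinamide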
#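 Assay system: engineered S. cerevisiae DeaD replicative-lifespan strain, galactose-grown log-phase cells; medium: restrictive CSMM-D dextrose medium; also added: nicotinamide, 1.5 mM, co-present with compound; schedule: 48 h compound exposure at 30 °C, humidified; detection: absorbance at 615 nm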
# BB579 growth dn = growth inhibitors of yeast BB579 in restrictive medium, primary screen, yeast lifespan-shortening project, S. cerevisiae; OD615, 48 h; inhibition, % at 10 µM; 140,000 tested, 0.51% active; AID 804, 2007;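 active means inhibition above a set limit, 3 SD over the mean compound inhibition, cut at about 44% in these data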
#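 Assay system: S. cerevisiae DeaD strain BB579 yeast. Medium: CSMM-D restrictive synthetic medium containing dextrose (glucose). Times: 4 h cell preincubation, 48 h compound exposure, 30 °C humidified. Signal: OD615 turbidity measurement. Benchmarks: positive control amphotericin B 10 µg/mL.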
# WT yeast gro inh = growth inhibition of WT strain, primary screen, mitochondrial fusion inhibitor project, WT and mutant strains, chemical genetic; mitochondrial fusion phenotypic screen; inhibition, % at 10 µM; 190,000 tested, 2.1% active; AID 1362, 2008; in the data active means inhibition above about 58%; tested in S. cerevisiae
# Numbers without * were called inactive; . = no result given.
SMILES,Measles CPE,RAM network inh,hDAT+cocaine,Yeast lifespan up,BB579 growth dn,WT yeast gro inh
Cc1nc2ccccn2c1C(=O)CSc1ccccc1,.,4,.,.,.,22
COc1cc(NC(=O)C2CCCCC2)c(OC)cc1NC(=O)CN1CCCCC1,47*,-1,0.0092,0,-94,28
CC(=O)Nc1ccc(N2CCN(C(=O)c3cccs3)CC2)cc1,9,0,-8.2*,-6,-16,-7
CCc1ccc(/C=C/C(=O)c2cc(Br)ccc(=O)c2O)cc1,10,5,0.13,-10,89*,-6
CC1CN(Cc2ccccc2)C(C)CC1O (stereo unspecified),.,1,.,.,.,-5
COc1cccc(N(C(=O)Cn2nnc(-c3ccc(C)cc3)n2)C(C(=O)NC(C)(C)C)c2c[nH]c3ccccc23)c1 (stereo unspecified),5,5,1.1,45*,-96,21
COc1cc(C(=O)NC(=S)NNC(=O)c2cnccn2)cc(OC)c1OC,13,0,.,9,88*,-1
Cc1ccc(C)c(OCC(=O)NCCN(C)C)c1,22,0,0.15,-6,-3,-7
COC(=O)CNC(=O)CNC(=O)c1nn(-c2ccc(OC)c(Cl)c2)c(=O)c2ccccc12,5,0,.,-31,-39,76*
CCCS(=O)(=O)c1c(S(=O)(=O)CCC)c2c(C)cccn2c1C(=O)N/N=C/c1cc(O)cc(O)c1,.,0,.,.,.,-2
O=C(Nc1nccs1)[C@@H]1CC=C[C@@H]2CCN(Cc3ccccc3)C(=O)[C@@H]21,.,.,-0.69,.,.,.
CCOC(=O)CCN(Cc1cccs1)S(=O)(=O)c1ccc(F)cc1,48*,1,1.3,8,-22,-9
CCOC(=O)Nc1ccc(C(=O)Oc2ccccc2)c(O)c1,40*,5,-0.62,-27,-55,3
O=C(NCCc1ccccc1)c1ccc(Cl)nc1,6,2,-1.3,.,-25,16
CCOc1ccccc1NC(=O)CC(O)(C(F)(F)F)C(F)(F)F,29,0,-0.97,.,-11,17
Cc1nn(C)c(C)c1NC(=O)CN1CCC(O)(c2ccc3c(c2)OCO3)CC1,8,1,0.75,0,21,.
O=C(N/N=C/c1coc2ccccc2c1=O)c1cn(-c2ccccc2)nc1-c1ccc(F)cc1,13,2,.,29*,-38,2
CC(C)c1ccccc1NC(=S)NC(C)c1ccccc1 (stereo unspecified),14,2,.,2,-22,60*
O=C(C1CC(c2ccccc2O)=NO1)N1CCc2ccccc2C1 (stereo unspecified),47*,1,0.82,-11,-40,25
OC1CCN(c2cc(-c3ccccc3)nc3cc(-c4ccc(F)cc4)nn23)CC1,.,9.6*,.,.,.,-16
CCN(CC)S(=O)(=O)c1ccc2c(c1)C(=NO)c1cc(S(=O)(=O)N(CC)CC)ccc1-2,5,10*,0.93,.,-46,-7
COc1ccc(C=O)cc1COc1ccccc1F,9,1,.,2,-10,-4
O=C(NC(=S)NNC(=O)c1cc2ccccc2cc1O)c1ccco1,.,6,.,.,.,16
Cc1ccc(NC(=S)NNC(=O)c2nn(C)c(C)c2Cl)cc1,102*,6,.,-3,-14,38
CC(C)(C)c1ccc(Cn2nc(CC(=O)O)c3ccccc3c2=O)cc1,.,1,.,.,.,0
SMILES,Measles CPE,RAM network inh,hDAT+cocaine,Yeast lifespan up,BB579 growth dn,WT yeast gro inh
c1ccc(N/N=C(\Cc2nc3ccccc3[nH]2)c2ccccc2)cc1,11,0,.,6,-14,72*
O=[N+]([O-])c1cc2oc3c(c2c(C=NCc2ccccc2)c1O)CCCC3,24,1,.,69*,7,14
CC(C)c1ccc(S(=O)(=O)/N=C2/C=CC(=O)c3ccccc32)cc1,.,2,.,.,.,68*
O=C(Nc1nonc1NC(=O)c1cccs1)c1cccs1,.,2,.,.,.,-1
O=C(N/N=C/c1ccccn1)c1ccc(Br)cc1,15,0,.,-6,-9,25
COc1ccccc1/C=C\C=N\n1c(-c2ccc(Cl)cc2)n[nH]c1=S,13,2,.,0,-49,26
COC(=O)c1ccc(CNC(=O)c2ccc(COc3ccccc3)cc2)cc1,3,1,.,1,-30,17
Cc1ccc(NC(=O)CSc2nnc(CSc3nc(C)cc(C)n3)n2Cc2ccco2)c(C)c1,11,0,2.7*,-17,-23,3
O=C(c1ccc2c(c1)OCO2)N(Cc1ccco1)C1(C(=O)NC2CCCCC2)CCCCC1,2,0,-0.23,-9,-35,59*
CCCCCCCn1c2c(c(=N)c3ccccc31)CCC2,.,0,.,.,.,81*
Cc1nn(-c2ccccc2)c(Cl)c1/C=C(\C#N)C(=O)NC(C)C,7,-1,.,-4,20,11
C[C@H](C(=O)C=[N+]=[N-])N1C(=O)c2ccccc2C1=O,8,1,-7.1*,-3,-26,7
COc1ccc2cnn(CCOc3cc(C)ccc3C(C)C)c(=O)c2c1OC,13,2,.,5,-10,71*
COCc1nc(-c2cc(Br)ccc2OC)no1,5,-1,2.9*,-15,-40,15
COc1ccccc1NC(=O)COC(=O)C12CC3CC(CC(Cl)(C3)C1)C2,.,11*,.,.,.,18
CC(C)C(c1nnnn1Cc1ccc(F)cc1)N1CCN(Cc2ccc3c(c2)OCO3)CC1 (stereo unspecified),11,0,0.13,-3,-24,-14
COCC(=O)Nc1cc(OC)ccc1OC,11,1,-0.71,-5,-17,10
O=S(=O)(c1ccc(S(=O)(=O)N2CCCC2)cc1)N1CCCCCC1,14,-1,0.063,-8,-35,-5
O=C(Nc1cccc(CCc2ccccn2)c1)c1cc(F)c(F)cc1Cl,12,1,.,-1,-50,10
COc1ccccc1CNC(=O)CCC(=O)Nc1nnc(C)s1,51*,2,-0.63,-5,-1,-28
S=C(Nc1ccccn1)c1ccccn1,.,1,2.4*,-11,-6,35
CCn1c(CNC(=O)COc2ccc(C(C)C)cc2)nnc1SCC(=O)Nc1ccccc1C(C)C,42,-1,2.4*,-16,-13,18
Cc1ccc(C(CC(=O)c2ccc(Cl)cc2)C(=O)O)cc1 (stereo unspecified),.,1,.,.,.,-13
